Lung fibro prol – blocks proliferation of human lung fibroblasts; LL 47 human lung fibroblast viability, ATP luminescence; active compounds read low; viability, % at 10 µM; 85,000 compounds, 1.1% hits;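 active = viability at or below 50% in the single dose screen; inactive = viability above 50%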;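 note: compound exposure lasted 72 h before the ATP readout; 100% = median luminescence of untreated cell-only wells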
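Material: human lung fibroblast line LL 47, low passage; Evaluation: viability percentage against median untreated-cell control; Buffer or medium: 15% FBS in IMEM; Incubation: 72 h compound exposure at 37 °C after overnight plating; Dosing: 0.1% DMSO in all compound wells; Measured by: CellTiter-Glo luminescence.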
ERb SRC1 inh – ER-beta (human) coactivator binding inhibition; Q92731; TR-FRET ER-beta LBD / SRC1-Cy5 peptide binding; receptor agonist-loaded with 1 µM estradiol; inhibition, % at 25.6 µM; 86,000 compounds, 1.3% hits;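 active = compounds whose percent inhibition of the receptor-coactivator binding signal exceeds about 50% in the single-dose screen, limit read from the data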;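 note: 0% = receptor plus peptide wells without compound and 100% = peptide-only wells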
Target sequence (Q92731 whole entry, looked up, the tested form may be a part): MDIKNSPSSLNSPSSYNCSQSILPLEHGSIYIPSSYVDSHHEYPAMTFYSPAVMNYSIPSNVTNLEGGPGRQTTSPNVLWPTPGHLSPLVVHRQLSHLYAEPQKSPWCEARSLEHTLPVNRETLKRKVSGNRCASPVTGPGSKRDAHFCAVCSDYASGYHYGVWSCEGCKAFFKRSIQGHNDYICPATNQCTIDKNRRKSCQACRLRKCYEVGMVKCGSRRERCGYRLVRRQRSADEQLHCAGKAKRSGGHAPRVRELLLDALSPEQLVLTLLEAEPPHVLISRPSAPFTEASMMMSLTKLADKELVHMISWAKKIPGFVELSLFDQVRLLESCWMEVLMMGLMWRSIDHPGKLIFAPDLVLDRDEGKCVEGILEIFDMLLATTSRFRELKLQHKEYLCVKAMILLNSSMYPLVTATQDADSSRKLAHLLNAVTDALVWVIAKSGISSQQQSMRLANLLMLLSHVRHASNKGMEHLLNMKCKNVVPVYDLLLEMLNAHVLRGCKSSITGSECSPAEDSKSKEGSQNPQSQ
ERa SRC1 pot – ER-alpha (human) coactivator binding potentiation; P03372; TR-FRET ERalpha-LBD/SRC-Cy5 coactivator binding, 2 h; 100 = basal binding, no effect; coactivator binding (% of control), % at 25.6 µM; 86,000 compounds, 1.3% hits; AID 639; in the data active = activity above about 200%;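 note: binding measured in presence of low estradiol as agonist stimulus; 0% = peptide alone without receptor and 100% = receptor with peptide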
ERa SRC1 inh – blocks coactivator binding to human estrogen receptor alpha; P03372; TR-FRET ER-alpha LBD / SRC-1 peptide, estradiol-bound; inhibition, % at 25.6 µM; 86,000 compounds, 1.7% hits; AID 629; in the data active = inhibition above about 50%;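 note: 0% = receptor plus peptide control and 100% = peptide only without receptor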
H69AR growth 86K – growth inhibitors of human H69AR lung tumor cells; H69AR lung tumor viability, ATP luminescence, 72 h; active compounds read low; viability, % at 10 µM; 85,000 compounds, 6% hits; AID 598;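 active = viability at or below 40%; inactive = viability above 40%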;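 note: multidrug resistant small cell line overexpressing MRP-1 efflux transporter; 100% = mean luminescence of untreated control wells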
HUVEC prolif 384 – inhibitors of human endothelial cell proliferation | 86,000 compounds, 1.1% hits | HUVEC proliferation, CellTiter-Glo luminescence, 72 h; active compounds read low | AID 648 | viability, % at 10 µM (by protocol);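 active = viability at or below 30%; inactive = viability above 30%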;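 note: 100% = median luminescence of DMSO-only cell control wells on each plate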
* hit, by the source's call; nt = no result shown; [ ] = another dose, or the depositor's remark. Only some compounds are listed: those with a hit (about 9.2% of all), similar ones and a draw of the others.

SMILES	Lung fibro prol	ERb SRC1 inh	ERa SRC1 pot	ERa SRC1 inh	H69AR growth 86K	HUVEC prolif 384
Cc1ccc(OC(=O)c2cccc(C(=O)Oc3ccc(C)cn3)n2)nc1	99.7	8.6	88.5	4.7	88.1	103.8
Cn1c(SCC(=O)Nc2sccc2C#N)nnc1-c1ccccc1	99.7	45.7	28.9	53.4*	82.8	97.7
O=C(NC1CCN(Cc2ccccc2)CC1)C1CCN(c2nnc(-n3cccc3)s2)CC1	93.4	16.1	-0.4	53.9*[fluorescence artefact?]	89.4	103.4
CCC(C)(C)n1nnnc1C(c1cc2cc(C)cc(C)c2[nH]c1=O)N1CCN(Cc2ccc3c(c2)OCO3)CC1 (configuration not stated)	24.9*	36.1	226.7*[fluorescence artefact?]	30.0	8.6*	93.4
CCc1cc(-c2n[nH]c(C)c2Oc2ccc(C(C)C)cc2)c(O)cc1O	74.0	0.3	69.9	-3.5	1.1*	2.5*
CCOc1ccc(-c2nc(N)nc(C)c2-c2ccc(OC)c(OC)c2)c(O)c1	98.0	29.4	89.5	0.9	95.2	104.9
CCCOC(=O)C1=C(C)NC2=C(C(=O)CCC2)C1c1cccs1 (configuration not stated)	105.5	-17.3	104.1	0.2	91.6	99.4
Cc1cc(Nc2ccccc2)nn1C(=O)c1ccc(Br)cc1	97.1	2.5	114.1	9.6	28.7*	68.9
COc1ccc2nc3oc(C(=O)NC4CCN(Cc5ccccc5)CC4)cc3cc2c1	75.8	2.9	91.7	11.1	75.4	88.8
CCc1cccc(NC(=O)CN(c2ccc(OC)cc2)S(=O)(=O)c2c(C)n[nH]c2C)c1	91.3	-0.8	96.8	4.4	79.5	78.3
CN1Cc2cc(C(=O)c3ccccc3O)cnc2NC1=O	84.1	-0.9	90.6	-2.4	24.7*	90.2
Cc1ccc(-c2nc(SCC(=O)NCCN3C(=O)CSC3=O)[nH]c2-c2ccc(C)cc2)cc1	93.2	-11.6	91.1	-3.9	63.4	76.4
Clc1ccc(C(c2nnnn2C2CCCC2)N2CCSCC2)cc1 (configuration not stated)	95.1	-6.2	112.0	-7.0	70.6	100.6
C=CCOc1ccc(C2OC34CCCCC3C(C#N)(C#N)C2(C#N)C(=N)O4)cc1 (configuration not stated)	89.0	-17.3	95.0	-12.3	12.7*	76.8
COc1ccccc1-c1c(C#N)c(SCC(=O)N2CCCC2)nc(C)c1C(N)=O	90.8	-3.0	95.8	-0.7	82.9	101.1
CC(C)n1c(N2CCN(CC(=O)Nc3ccc4c(c3)OCCO4)CC2)nc2ccccc21	97.3	-3.2	123.3	-5.7	93.8	97.9
Cn1c(=O)c2c(nc(NCc3ccc4c(c3)OCO4)n2Cc2ccc(F)cc2)n(C)c1=O	83.5	-22.1	99.0	-20.8	23.0*	57.2
CCCN1C(=O)C(O)(CC(=O)c2ccc3c(c2)OCCO3)c2ccccc21 (configuration not stated)	95.4	-12.5	106.5	-6.9	17.4*	95.9
CC(C)(C)OC(=O)N1CCC(c2cc(=O)n3[nH]c(-c4ccc(Cl)cc4)cc3n2)CC1	75.8	11.4	251.0*[fluorescence artefact?]	30.6	10.9*	73.0
COc1c2c(nc3ccccc13)OC(C(C)(O)CO)C2 (configuration not stated)	107.4	-10.8	107.5	-0.9	82.0	92.7
COc1ccc(C(=O)c2oc3ccccc3c2NC(C)=O)cc1	95.2	-2.1	93.5	0.5	89.6	105.9
Cc1ccc(C(=O)n2nnc3ccccc32)cc1	99.0	-13.4	73.7	-3.8	92.1	96.5
Cn1ncc(N=Cc2c(O)ccc3ccccc23)c1C(=O)N1CCOCC1	98.7	-17.5	114.6	-17.7	82.5	100.8
O=c1[nH]nc(Cc2ccc3ccccc3n2)c2ccccc12	93.2	-6.7	112.7	-10.2	80.2	96.7
CCOC(=O)CSc1nc2ccc(N3CCOCC3)cc2c(=O)n1Cc1ccc2c(c1)OCO2	91.4	24.6	156.7	16.0	93.7	87.9
SMILES	Lung fibro prol	ERb SRC1 inh	ERa SRC1 pot	ERa SRC1 inh	H69AR growth 86K	HUVEC prolif 384
O=C(CSc1nc2ccccc2[nH]1)Nc1cc(C(F)(F)F)ccc1N1CCOCC1	96.8	0.0	83.6	-7.2	31.1*	95.7
O=C(CCS(=O)(=O)c1ccccc1)Nc1nc2c(s1)COc1ccccc1-2	49.8*	1.7	113.3	-12.6	2.0*	57.9
CCOC(=O)c1ccc(NC(=O)COc2ccc(S(=O)(=O)NC(C)C)cc2)cc1	97.5	-2.8	105.2	2.0	99.4	68.7
CCOC(=O)c1sc(NC(=O)CSc2nnnn2-c2ccccc2)nc1C	98.8	0.8	132.9	5.5	71.6	82.4
Cc1ccnc(NC(=O)CCC(=O)N(CC(=O)NCC2CCCO2)Cc2ccc(F)cc2)c1 (configuration not stated)	90.0	2.8	95.9	9.7	96.8	90.8
COc1ccc(C(=O)Nc2ccc(N3CCCC3)cc2)cc1	90.3	41.3	23.9	84.4*[fluorescence artefact?]	87.3	84.5
O=C1C(Cl)=C(N2CCCCCC2)C(=O)N1c1ccccc1	nt	1.3	80.8	-1.4	102.4	96.6
CCOC(=O)NC(NCC(O)c1ccccc1)(C(F)(F)F)C(F)(F)F (configuration not stated)	108.0	1.7	90.4	-3.7	96.3	99.2
O=c1oc(-c2cccc(Cl)c2)nc2c1cnn2-c1ccccc1	100.4	4.3	135.3	0.8	90.8	81.2
O=c1oc2ccc3ccccc3c2cc1-c1nnc(-c2ccccc2)o1	103.4	19.9	67.7	65.2*[fluorescence artefact?]	94.3	80.4
COc1ccc(C(C)=O)cc1COC(=O)c1c(C)noc1C	82.8	-4.4	133.5	-5.9	42.6	67.5
COc1cc(OC)c(C#N)c(S(=O)(=O)Cc2ccccc2)c1	91.6	-0.1	87.3	3.0	77.5	95.2
O=C(O)c1ccc(Cl)c2c1C1C=CCC1C(c1ccccn1)N2 (configuration not stated)	101.7	86.9*[fluorescence artefact?]	15.4	65.0*[fluorescence artefact?]	94.8	96.5
Cc1cc(C)c(C)c(S(=O)(=O)NCC(=O)N2CCCC2)c1C	100.1	-0.3	130.0	1.9	100.9	101.1
COc1cccc(C(C(=O)NC2CCCCC2)N(CC2CCCO2)C(=O)CNC(=O)c2ccco2)c1 (configuration not stated)	98.8	8.7	99.2	5.7	98.4	97.2
CCCN1C(=O)C(O)(CC(=O)c2cccc(OC)c2)c2ccccc21 (configuration not stated)	92.4	-30.3	98.0	-21.8	27.7*	85.4
Cc1ccc(CC2CC(=O)N(c3nc4ccccc4n3C)C2=O)cc1 (configuration not stated)	98.0	-1.9	109.1	-5.6	91.1	96.8
CCN1CCn2c3c(c4cc(C)ccc42)CCCC31 (configuration not stated)	109.9	55.5*[fluorescence artefact?]	79.4	34.2	89.3	96.1
CC(C)CNC(=O)c1cc2nc(C3CC3)cc(C(F)(F)F)n2n1	99.6	14.3	90.7	3.1	83.7	99.3
CCOCCn1c(N2CCN(c3ccccc3)CC2)nc2c1c(=O)n(C)c(=O)n2C	100.9	-11.3	123.8	-6.1	99.8	103.7
Cc1noc(C)c1COC(=O)c1ccc2c(c1)OCCO2	100.7	0.3	104.7	2.6	99.3	96.4
